Shown is part of a subset that was picked to be rich in hits.
RORA inh: inhibitors of orphan receptor RORA, primary screen, cell-based, luminescence; AID 561, 2006; inhibition, % at 10 µM; Nuclear receptor ROR-alpha (Homo sapiens), P35398; 0.43% of 65,000 active; CHO-K1 Gal4-RORA LBD luciferase reporter;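 active means inhibition above the mean of all tested compounds plus 3 SD, cut at about 52% in these data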;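 further: 0% = RORA-transfected cells with DMSO and 100% = mock-transfected cells lacking RORA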
Target sequence (P35398 whole entry, looked up, the tested form may be a part): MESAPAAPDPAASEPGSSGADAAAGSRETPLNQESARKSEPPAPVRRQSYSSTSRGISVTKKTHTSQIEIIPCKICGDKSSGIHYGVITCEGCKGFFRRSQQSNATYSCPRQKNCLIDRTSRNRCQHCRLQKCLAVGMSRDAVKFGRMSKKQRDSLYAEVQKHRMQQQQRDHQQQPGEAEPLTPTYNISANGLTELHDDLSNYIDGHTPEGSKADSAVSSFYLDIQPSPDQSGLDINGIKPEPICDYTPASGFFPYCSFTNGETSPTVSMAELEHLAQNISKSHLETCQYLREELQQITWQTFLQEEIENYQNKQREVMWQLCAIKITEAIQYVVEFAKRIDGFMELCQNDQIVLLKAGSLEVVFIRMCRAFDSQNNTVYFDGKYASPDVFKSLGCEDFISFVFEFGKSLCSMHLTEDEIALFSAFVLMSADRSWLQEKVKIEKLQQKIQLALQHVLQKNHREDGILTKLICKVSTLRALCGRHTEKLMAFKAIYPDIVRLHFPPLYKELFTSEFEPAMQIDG
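Material: transiently transfected CHO-K1 cells, Gal4-DBD/human RORA-LBD fusion plus 5xGal4-luciferase reporter; doses: single concentration per compound, 10 µM final; incubation: 20 h at 37 °C; detection: luminescence from basal luciferase reporter expression; read-out: % inhibition of basal luciferase versus +RORA/-RORA DMSO controls; replication: tested once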
An asterisk follows results filed as active.

SMILES	RORA inh
CCCCC(=O)Nc1cccc(NC(=O)c2ccc3c(c2)OCO3)c1	-16
O=C(O)CCCCCN1C(=O)CSC1=S	59*
COc1ccc(S(=O)(=O)Nc2cc(C)c(O)cc2C(C)C)cc1	3
Nc1c(Br)cc2oc(-c3ccccc3)nc2c1Br	-52
COc1cc(/C=N/O)ccc1OCc1ccc(C(=O)O)cc1	89*
CCCN1C(=O)c2ccc(C(=O)Nc3cc(C)on3)cc2C1=O	9
c1nc(N2CCN(Cc3ccc4c(c3)OCO4)CC2)c2[nH]cnc2n1	22
CCOC(=O)N1CCC(NC(=O)c2cnn3cccnc23)CC1	20
COc1ccc2[nH]c(=O)c3c(c2c1)OC(C)(C)C=C3	58*
CCOc1ccc(/C=C\C(C)=N\O)cc1	-72
COc1ccc(CC(=O)Nc2c3c(nn2-c2cccc(Cl)c2)CS(=O)(=O)C3)cc1	3
CCNc1nc(-c2ccc(Cl)cc2)cs1	-50
CCCN1C=CC(=C2C(=O)c3ccccc3C2=O)C=C1	91*
COc1ccc(C2=Nn3c(nnc3-c3ccccc3OC)SC2)cc1OC	55*
CCCC(C(=O)NCc1ccc(OC)cc1)N(Cc1ccco1)C(=O)c1snc(C(N)=O)c1N (stereo unspecified)	-24
Brc1ccc(-c2cn3cccnc3n2)cc1	-53
Cc1cccc(-n2ncc3c(N4CCC5(CC4)OCCO5)ncnc32)c1	-49
Cn1ccnc1-c1nc2ccccc2[nH]c1=O	6
CCn1c2ccc(CC(=O)O)cc2c2cc(CC(=O)O)ccc21	3
CCn1c(SCC(=O)N2CCN(c3ccccc3)CC2)nc2c(c1=O)SC(C)C2 (stereo unspecified)	1
CCCn1c(CNc2ccccc2O)nc2ccccc21	5
CCOc1ccc2nc(NC(=O)C(CC)Sc3nc(C)cc(=O)[nH]3)sc2c1 (stereo unspecified)	-52
c1ccc(CNc2ncnc3ccccc23)cc1	56*
COc1ccc(S(=O)(=O)N(CCc2ccccc2)CC(=O)NCCCO)cc1	8
O=C(Nc1nc2ccc(S(=O)(=O)N3CCCC3)cc2s1)c1cccs1	-52
SMILES	RORA inh
COc1cc(C(=S)N2CCCCC2)ccc1OCC(=O)N1CCCC1	-2
Cc1ccc(-c2noc(C3CCCN(C(=O)c4ccccc4)C3)n2)o1 (stereo unspecified)	-50
CCCNC(=O)C1CN(S(=O)(=O)c2ccccc2)CCN1S(=O)(=O)c1ccccc1 (stereo unspecified)	-1
Nn1cnnc1SCC(=O)Nc1ccc(C2CCCCC2)cc1	-40
COCc1nc(-c2ccc(-c3ccc(OC)cc3)nc2OC)no1	-49
CNC(=O)Cn1nc(C)c2ccccc2c1=O	0
O=C(COc1ccccc1Cl)Nc1ccc(Cl)cn1	-62
Cc1[nH]c2ccccc2c1CC(=O)O	5
O=S(=O)(c1ccccc1)N1CCN(c2cc(-c3ccccc3)nc3ncnn23)CC1	70*
COc1cccc(N2CCN(c3ncnc4c3[nH]c3ccc(F)cc34)CC2C)c1 (stereo unspecified)	95*
COc1ccc(S(=O)(=O)N2CCCC2C(=O)Nc2ccc(C)cc2)cc1 (stereo unspecified)	5
O=c1[nH]c(NC2CCCCC2)nnc1Cc1ccccc1	-6
O=S1(=O)Nc2c(ccc3cccnc23)-c2ccccc21	74*
COc1ccc(Nc2nc(N3CCCC3)c3ccccc3n2)cc1	10
Cc1cc(C)nc(SCC(=O)Nc2ccc(N3CCOCC3)c(Cl)c2)n1	53*
CC1(C)O[C@@H]2C[C@H]3[C@@H]4C[C@H](F)C5=CC(=O)CC[C@]5(C)[C@H]4[C@@H](O)C[C@]3(C)[C@]2(C(=O)CO)O1	-8
O=S(=O)(c1ccc(S(=O)(=O)N2CCCC2)cc1)N1CCCCCC1	-10
OCC1CCCN(Cc2ccc(-c3ccccc3)cc2)C1 (stereo unspecified)	-11
O=C(c1ccc(Cn2c(=O)[nH]c3ccccc3c2=O)cc1)N1CCN(c2ccccc2)CC1	-10
Cn1c(SCc2ccccc2)nnc1-c1cccs1	-50
Cc1ccc2nsnc2c1S(=O)(=O)N(Cc1ccco1)Cc1cc2cccc(C)c2[nH]c1=O	-12
Cc1ccc(OCCn2c(=O)cnc3ccccc32)cc1	8
COc1ccc(-n2nc(C(=O)Nc3ccc4c(c3)OCO4)c3ccccc3c2=O)cc1	16
CCN(c1ccccc1)c1ncnc2c1cnn2-c1ccccc1	-59
CNC(=O)c1c(O)c2cccc3c2n(c1=O)CC3	12
SMILES	RORA inh
COCCNC(=O)c1cc(-c2cccs2)on1	-145
O=C(CN1C(=O)NC(Cc2ccccc2)C1=O)Nc1ccccc1 (stereo unspecified)	12
CN(CCC#N)C(=O)CSc1ncnc2sc(-c3ccccc3)cc12	-52
CCC(=O)N1CCc2cc(S(=O)(=O)N3CCc4ccccc4C3)ccc21	17
Fc1ccc(-c2nnc(NC3=NCCCCC3)o2)cc1	73*
O=C1C(=O)N(CCCN2CCOCC2)C(c2ccccn2)/C1=C(\O)c1ccc2c(c1)OCCO2 (stereo unspecified)	-9
CCC(=O)n1nc(-c2ccco2)nc1SCc1ccccc1	-12
O=C(c1cc(-c2ccc3c(c2)OCO3)on1)N1CCN(c2ccccc2)CC1	-70
COc1ccc(CCNC(=O)c2nnn(CC(=O)Nc3ccccc3)c2N)cc1OC	-2
COc1cccc(-c2nc(-c3ccccc3)no2)c1	-14
CCCCN(CCCC)S(=O)(=O)c1ccc(C(=O)Nc2nnc(CSC)o2)cc1	61*
O=C(Nc1ccc(-c2noc(CCc3ccccc3)n2)cc1)c1ccco1	-72
O=C(c1ccccc1)c1ccc(N2CCOCC2)c(F)c1	-74
FC(F)(F)c1cc(-c2ccccc2)nc(N2CCCCCC2)n1	6
CC1CCc2nc(NC(=O)c3ccco3)sc2C1 (stereo unspecified)	62*
CCCn1c(C)cc(C(=O)CN2C(=O)c3ccccc3C2=O)c1C	-55
COc1cccc(NC(=O)CSc2nnc(-c3cc(C)n(-c4ccccc4)c3C)o2)c1	71*
CCSCCOC(=O)C1=C(C)NC(=O)NC1c1cccc(OC)c1OC (stereo unspecified)	9
COC(=O)C1(CCSC)NC(c2ccccc2OC)C2C(=O)N(C)C(=O)C21 (stereo unspecified)	22
Cc1ccc(SCCC(=O)N2CCOCC2)cc1	-51
O=C(CCS(=O)(=O)c1cccc2nonc12)N1CCCc2ccccc21	24
O=S(=O)(c1ccc2c(c1)C(=NO)c1cc(S(=O)(=O)N3CCCCC3)ccc1-2)N1CCCCC1	66*
CN(Cc1ccccc1)S(=O)(=O)c1ccc(C(=O)Nc2nnc(C3CC3)o2)cc1	-7
CCOC(=O)C1=C(O)C(=O)N(c2ccc(S(N)(=O)=O)cc2)C1c1ccccc1 (stereo unspecified)	-1
Nc1ccc(O)cc1C(=O)OCC(=O)C12CC3CC(CC(C3)C1)C2	-11
SMILES	RORA inh
CCc1ccc(-c2nc(CN3CCCC(C(=O)NCCc4ccc(OC)c(OC)c4)C3)c(C)o2)cc1 (stereo unspecified)	-11
C=CCN(CC(=O)NCc1ccccc1)C(=O)c1csnn1	13
COc1cc(C2=NOC(C(=O)NCc3ccco3)C2)cc(OC)c1OC (stereo unspecified)	-82
O=C(Nc1nc(-c2nc3ccccc3s2)cs1)C1CC1	-51
CCN(C1CCCCC1)S(=O)(=O)c1ccc(S(=O)(=O)NCc2ccncc2)cc1	69*
Cn1c(/N=C/c2c[nH]c3ccccc23)nc2ccccc21	-14
Cc1nc2sccn2c1-c1csc(NCc2ccccc2)n1	63*
Oc1ccc(-c2nnc(SCC3CCCCC3)o2)cc1	-59
O=C(c1ccc(-c2nnc(-c3ccccc3)o2)cc1)N1CCCCCC1	-60
c1ccc2c(c1)oc1c(Nc3ccc4c(c3)OCO4)ncnc12	-83
